Each block holds one compound with its values, some of them ahead of it.
Legend:
[1] = Drug level in human liver microsomes treated with 4-(1,1,1,2,3,3,3-Heptafluoropropan-2-yl)-N-(6-(2-hydroxyethoxy)-5-(2-methoxyphenoxy)-2,2'-bipyrimidin-4-yl)benzenesulfonamide at 5 uM in presence of NADPH after 30 mins by LC-MS/MS analysis; type: ADME; settings: 0.5 h
Summary of the method: (§1)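 Substrate at 5 μM final in 100 mM potassium phosphate, pH 7.4, incubated with human liver microsomes or baculovirus-expressed recombinant CYP3A4, 2D6 or 2C9. Reaction started with 1 mM NADPH and run 0, 15 and 30 min at 37 °C. Stopped with ice-cold acetonitrile containing labetalol internal standard, then centrifuged. Supernatant analysed by LC-MS/MS on a C18 column at 40 °C. Blank was enzyme without substrate.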

[2] = Retention time of the compound; type: physicochemical
Cytochrome P450 3A4 [3] = biological target: T1, Cytochrome P450 3A4 (Homo sapiens, UniProt P08684); experiment: Drug level assessed as human recombinant CYP3A4-mediated compound formation treated with 4-(1,1,1,2,3,3,3-Heptafluoropropan-2-yl)-N-(6-(2-hydroxyethoxy)-5-(2-methoxyphenoxy)-2,2'-bipyrimidin-4-yl)benzenesulfonamide at 5 uM in presence of NADPH after 30 mins by LC-MS/MS analysis; type: ADME; settings: recombinant enzyme, 0.5 h; summary of the method: as §1
[4] = biological target: T2, Endothelin-1 receptor (Homo sapiens) (UniProt P25101); experiment: Agonist activity at ETA receptor in human SKNMC cells assessed as induction of Ca2+ mobilization at 10 nM by fluorimetric method relative to control; type: functional, cell-based; settings: SK-N-MC
T2 sequence (whole entry): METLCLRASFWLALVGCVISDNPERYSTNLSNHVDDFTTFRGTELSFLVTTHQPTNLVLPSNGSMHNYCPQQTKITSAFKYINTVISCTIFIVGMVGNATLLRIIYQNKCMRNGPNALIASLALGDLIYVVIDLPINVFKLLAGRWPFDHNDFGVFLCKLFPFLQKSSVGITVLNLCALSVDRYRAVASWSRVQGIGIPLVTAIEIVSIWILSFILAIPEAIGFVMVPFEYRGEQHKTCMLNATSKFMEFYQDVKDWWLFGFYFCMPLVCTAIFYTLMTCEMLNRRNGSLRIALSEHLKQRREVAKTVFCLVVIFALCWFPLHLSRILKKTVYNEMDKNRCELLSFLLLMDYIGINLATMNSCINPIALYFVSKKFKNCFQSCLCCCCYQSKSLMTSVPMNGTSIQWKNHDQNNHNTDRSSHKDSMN
Summary of the method: (§2)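 ETA functional assay run by Cerep in human neuroblastoma SK-N-MC cells at 22 °C with fluorimetric read-out. Test solutions were 1, 10, 100 and 1000 nM. Agonist response is given as % of the control response to 100 nM endothelin-1. For antagonist mode, inhibition is given as % of the control endothelin-1 agonist response, with BQ-123 as reference antagonist.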

Cytochrome P450 2C9 = Cytochrome P450 2C9 (Homo sapiens, UniProt P11712); experiment: Drug metabolism assessed as human recombinant CYP2C9-mediated metabolite formation by measuring parent compound remaining at 5 uM in presence of NADPH after 30 mins by LC-MS/MS analysis; type: ADME; settings: recombinant enzyme, 0.5 h; summary of the method: as §1
[5] = biological target: T2, Endothelin-1 receptor (Homo sapiens); experiment: Agonist activity at ETA receptor in human SKNMC cells assessed as induction of Ca2+ mobilization at 100 nM by fluorimetric method relative to control; type: functional, cell-based; settings: SK-N-MC; summary of the method: as §2
[6] = biological target: T2, Endothelin-1 receptor (Homo sapiens); experiment: Agonist activity at ETA receptor in human SKNMC cells assessed as induction of Ca2+ mobilization at 1 nM by fluorimetric method relative to control; type: functional, cell-based; settings: SK-N-MC; summary of the method: as §2
[7] = Drug metabolism in human liver microsomes assessed as formation of 4-(1,1,1,3,3,3-hexafluoro-2-hydroxypropan-2-yl)-N-(6-(2-hydroxyethoxy)-5-(2-hydroxyphenoxy)-2,2'-bipyrimidin-4-yl)benzenesulfonamide at 5 uM in presence of NADPH after 30 mins by LC-MS/MS analysis; type: ADME; settings: 0.5 h; summary of the method: as §1
[8] = biological target: T2, Endothelin-1 receptor (Homo sapiens); experiment: Antagonist activity at ETA receptor in human SKNMC cells assessed as inhibition of endothelin-1-mediated Ca2+ mobilization at 10 nM by fluorimetric method relative to control; type: functional, cell-based; settings: SK-N-MC; summary of the method: as §2
[9] = biological target: T3, Endothelin receptor type B (Homo sapiens) (UniProt P24530); experiment: Agonist activity at human recombinant ETB receptor expressed in CHOK1 cells assessed as induction of Ca2+ mobilization at 1 nM by fluorimetric method relative to control; type: functional, cell-based; settings: CHO-K1
T3 sequence (whole entry): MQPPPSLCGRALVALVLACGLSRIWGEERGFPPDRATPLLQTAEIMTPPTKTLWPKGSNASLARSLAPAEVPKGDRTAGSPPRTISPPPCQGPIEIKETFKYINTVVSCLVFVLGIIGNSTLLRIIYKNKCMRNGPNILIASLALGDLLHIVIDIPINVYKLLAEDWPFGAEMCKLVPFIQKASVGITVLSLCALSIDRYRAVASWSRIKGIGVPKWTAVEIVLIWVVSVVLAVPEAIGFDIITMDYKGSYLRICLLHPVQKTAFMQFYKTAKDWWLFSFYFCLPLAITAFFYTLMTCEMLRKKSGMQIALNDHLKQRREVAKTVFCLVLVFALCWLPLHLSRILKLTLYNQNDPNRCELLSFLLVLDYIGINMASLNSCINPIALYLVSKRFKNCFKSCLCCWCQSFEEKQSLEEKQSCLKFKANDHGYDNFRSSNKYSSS
Summary of the method: as §2, with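 “ETB” for “ETA”, “recombinant CHO-k1” for “neuroblastoma SK-N-MC”, “BQ-788” for “BQ-123”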

Cytochrome P450 3A4 [10] = biological target: T1, Cytochrome P450 3A4; experiment: Drug metabolism assessed as human recombinant CYP3A4-mediated metabolite formation by measuring parent compound remaining at 5 uM in presence of NADPH after 30 mins by LC-MS/MS analysis; type: ADME; settings: recombinant enzyme, 0.5 h; summary of the method: as §1
Cytochrome P450 3A4 [11] = biological target: T1, Cytochrome P450 3A4; experiment: Drug level assessed as human recombinant CYP3A4-mediated compound formation treated with 4-(1,1,1,3,3,3-Hexafluoro-2-methoxypropan-2-yl)-N-(6-(2-hydroxyethoxy)-5-(2-methoxyphenoxy)-2,2'-bipyrimidin-4-yl)benzenesulfonamide at 5 uM in presence of NADPH after 30 mins by LC-MS/MS analysis; type: ADME; settings: recombinant enzyme, 0.5 h; summary of the method: as §1
[12] = Metabolic stability in human liver microsomes assessed as parent compound remaining at 5 uM in presence of NADPH after 30 mins by LC-MS/MS analysis; type: ADME; settings: read-out: Stability
Summary of the method: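 Pooled human liver microsomes in 100 mM potassium phosphate, pH 7.4, with test compound at 5 μM final. Reaction started with 1 mM NADPH (final) and run at 37 °C in a shaking water bath for 0, 15 and 30 min. Stopped with an equal volume of ice-cold acetonitrile containing 0.6 μM labetalol as internal standard. Protein was spun out and the supernatant analysed by LC-MS/MS. Blank had no compound.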

[13] = biological target: T3, Endothelin receptor type B (Homo sapiens); experiment: Agonist activity at human recombinant ETB receptor expressed in CHOK1 cells assessed as induction of Ca2+ mobilization at 100 nM by fluorimetric method relative to control; type: functional, cell-based; settings: CHO-K1
Summary of the method: as §2, with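 “ETB” for “ETA”, “recombinant CHO-k1” for “neuroblastoma SK-N-MC”, “BQ-788” for “BQ-123”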

[14] = Cytotoxicity against CHOK1 cells assessed as decrease in cell viability after 24 hrs by MTT assay; type: toxicity, cell-based, Cricetulus griseus; settings: Chinese hamster, CHO-K1 cells
Summary of the method: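 CHO-k1 cells grown in phenol-red-free DMEM/F-12 with 10% FBS, seeded at 20,000 cells/well and allowed to attach overnight. Exposure was 24 h to 0.1–200 μM, with DMSO as vehicle control. MTT at 1 mg/mL for 3 h at 37 °C, formazan dissolved in DMSO, absorbance read at 570 nm. Data given as % OD of vehicle control; IC50 taken from dose–response curve fits.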

Cytochrome P450 3A4 [15] = biological target: T1, Cytochrome P450 3A4; experiment: Drug metabolism assessed as human recombinant CYP3A4-mediated formation of 4-(1,1,1,3,3,3-hexafluoro-2-hydroxypropan-2-yl)-N-(6-(2-hydroxyethoxy)-5-(2-hydroxyphenoxy)-2,2'-bipyrimidin-4-yl)benzenesulfonamide at 5 uM in presence of NADPH after 30 mins by LC-MS/MS analysis; type: ADME; settings: recombinant enzyme, 0.5 h; summary of the method: as §1
[16] = Drug level in human liver microsomes treated with 4-(1,1,1,3,3,3-Hexafluoro-2-methoxypropan-2-yl)-N-(6-(2-hydroxyethoxy)-5-(2-methoxyphenoxy)-2,2'-bipyrimidin-4-yl)benzenesulfonamide at 5 uM in presence of NADPH after 30 mins by LC-MS/MS analysis; type: ADME; settings: 0.5 h; summary of the method: as §1
[17] = biological target: T2, Endothelin-1 receptor (Homo sapiens); experiment: Antagonist activity at ETA receptor in human SKNMC cells assessed as inhibition of endothelin-1-mediated Ca2+ mobilization at 100 nM by fluorimetric method relative to control; type: functional, cell-based; settings: SK-N-MC; summary of the method: as §2
[18] = biological target: T3, Endothelin receptor type B (Homo sapiens); experiment: Antagonist activity at human recombinant ETB expressed in CHOK1 cells assessed as inhibition of endothelin-1-mediated Ca2+ mobilization at 10 nM by fluorimetric method relative to control; type: functional, cell-based; settings: CHO-K1
Summary of the method: as §2, with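 “ETB” for “ETA”, “recombinant CHO-k1” for “neuroblastoma SK-N-MC”, “BQ-788” for “BQ-123”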

[19] = biological target: T2, Endothelin-1 receptor (Homo sapiens); experiment: Antagonist activity at ETA receptor in human SKNMC cells assessed as inhibition of endothelin-1-mediated Ca2+ mobilization at 1 nM by fluorimetric method relative to control; type: functional, cell-based; settings: SK-N-MC; summary of the method: as §2
[20] = biological target: T3, Endothelin receptor type B (Homo sapiens); experiment: Agonist activity at human recombinant ETB receptor expressed in CHOK1 cells assessed as induction of Ca2+ mobilization at 10 nM by fluorimetric method relative to control; type: functional, cell-based; settings: CHO-K1
Summary of the method: as §2, with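 “ETB” for “ETA”, “recombinant CHO-k1” for “neuroblastoma SK-N-MC”, “BQ-788” for “BQ-123”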

[21] = biological target: T3, Endothelin receptor type B (Homo sapiens); experiment: Antagonist activity at human recombinant ETB expressed in CHOK1 cells assessed as inhibition of endothelin-1-mediated Ca2+ mobilization at 100 nM by fluorimetric method relative to control; type: functional, cell-based; settings: CHO-K1
Summary of the method: as §2, with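 “ETB” for “ETA”, “recombinant CHO-k1” for “neuroblastoma SK-N-MC”, “BQ-788” for “BQ-123”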

Cytochrome P450 2D6 = Cytochrome P450 2D6 (Homo sapiens, UniProt P10635); experiment: Drug metabolism assessed as human recombinant CYP2D6-mediated metabolite formation by measuring parent compound remaining at 5 uM in presence of NADPH after 30 mins by LC-MS/MS analysis; type: ADME; settings: recombinant enzyme, 0.5 h; summary of the method: as §1
[22] = biological target: T3, Endothelin receptor type B (Homo sapiens); experiment: Antagonist activity at human recombinant ETB expressed in CHOK1 cells assessed as inhibition of endothelin-1-mediated Ca2+ mobilization at 1 nM by fluorimetric method relative to control; type: functional, cell-based; settings: CHO-K1
Summary of the method: as §2, with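 “ETB” for “ETA”, “recombinant CHO-k1” for “neuroblastoma SK-N-MC”, “BQ-788” for “BQ-123”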

[23] = Drug level in human liver microsomes treated with bosentan at 5 uM in presence of NADPH after 30 mins by LC-MS/MS analysis; type: ADME; settings: 0.5 h; summary of the method: as §1
Cytochrome P450 3A4 [24] = biological target: T1, Cytochrome P450 3A4; experiment: Drug level assessed as human recombinant CYP3A4-mediated compound formation treated with bosentan at 5 uM in presence of NADPH after 30 mins by LC-MS/MS analysis; type: ADME; settings: recombinant enzyme, 0.5 h; summary of the method: as §1

T1 sequence (P08684 whole entry): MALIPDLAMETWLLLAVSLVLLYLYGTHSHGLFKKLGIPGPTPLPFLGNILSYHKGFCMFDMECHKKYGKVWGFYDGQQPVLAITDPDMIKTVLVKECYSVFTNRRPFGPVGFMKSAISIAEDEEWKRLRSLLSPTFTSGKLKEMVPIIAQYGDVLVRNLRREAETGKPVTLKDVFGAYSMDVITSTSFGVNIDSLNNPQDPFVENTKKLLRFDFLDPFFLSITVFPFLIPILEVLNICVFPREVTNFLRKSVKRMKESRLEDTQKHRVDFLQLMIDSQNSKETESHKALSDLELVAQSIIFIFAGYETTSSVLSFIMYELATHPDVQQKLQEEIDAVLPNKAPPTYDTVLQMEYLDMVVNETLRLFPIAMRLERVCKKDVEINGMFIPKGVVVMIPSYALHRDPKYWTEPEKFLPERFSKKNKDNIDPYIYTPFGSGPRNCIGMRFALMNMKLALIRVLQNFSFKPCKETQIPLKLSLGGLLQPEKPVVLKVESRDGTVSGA
Chain of Cytochrome P450 2C9 (P11712 whole entry): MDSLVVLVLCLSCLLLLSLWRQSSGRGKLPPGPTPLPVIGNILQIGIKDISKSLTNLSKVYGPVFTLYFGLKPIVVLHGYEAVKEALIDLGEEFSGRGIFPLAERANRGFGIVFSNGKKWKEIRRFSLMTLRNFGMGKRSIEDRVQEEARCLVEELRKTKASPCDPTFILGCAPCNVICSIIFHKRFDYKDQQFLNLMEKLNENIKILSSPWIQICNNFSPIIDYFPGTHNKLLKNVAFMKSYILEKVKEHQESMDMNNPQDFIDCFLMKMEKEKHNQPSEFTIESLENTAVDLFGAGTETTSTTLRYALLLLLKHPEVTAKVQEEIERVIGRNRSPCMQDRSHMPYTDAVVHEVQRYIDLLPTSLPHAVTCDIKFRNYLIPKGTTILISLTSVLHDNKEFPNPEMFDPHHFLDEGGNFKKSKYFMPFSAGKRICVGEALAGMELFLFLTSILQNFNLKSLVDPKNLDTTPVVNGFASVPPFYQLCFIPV
Chain of Cytochrome P450 2D6 (P10635 whole entry): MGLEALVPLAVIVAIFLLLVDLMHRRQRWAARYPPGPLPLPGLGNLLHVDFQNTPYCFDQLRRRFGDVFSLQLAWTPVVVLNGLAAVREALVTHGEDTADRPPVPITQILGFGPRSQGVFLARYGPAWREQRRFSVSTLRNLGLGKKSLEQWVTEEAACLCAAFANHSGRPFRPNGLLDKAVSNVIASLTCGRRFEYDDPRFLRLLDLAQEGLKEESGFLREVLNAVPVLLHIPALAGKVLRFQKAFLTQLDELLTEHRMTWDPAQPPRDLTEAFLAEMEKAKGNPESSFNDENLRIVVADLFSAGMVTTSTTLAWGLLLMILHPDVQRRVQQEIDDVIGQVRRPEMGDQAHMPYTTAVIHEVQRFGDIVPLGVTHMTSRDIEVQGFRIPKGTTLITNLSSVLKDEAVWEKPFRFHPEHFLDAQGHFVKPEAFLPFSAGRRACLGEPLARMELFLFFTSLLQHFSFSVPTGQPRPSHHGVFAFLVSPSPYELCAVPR

Drug metabolism [1]: Metabolite_Detected | Retention_time [2]: 5.27 min | Drug metabolism (Cytochrome P450 3A4 [3]): Metabolite_Detected
SMILES: O=S(=O)(Nc1nc(-c2ncccn2)nc(OCCO)c1Oc1ccccc1O)c1ccc(C(F)(C(F)(F)F)C(F)(F)F)cc1

Activity [4]: 0% | Stability (Cytochrome P450 2C9): 100% | Activity [5]: 0% | Activity [6]: 0% | Drug metabolism [7]: Metabolite_Detected | inhibition [8]: -5% | Activity [9]: -1% | Stability (Cytochrome P450 3A4 [10]): 72.8% | Drug metabolism (Cytochrome P450 3A4 [11]): Metabolite_Detected | remaining at 0.5 h, 5 µM [12]: 90.1% | Activity [13]: -1% | Drug metabolism (Cytochrome P450 3A4 [15]): Metabolite_Detected | Drug metabolism [16]: Metabolite_Detected | inhibition [17]: -7% | inhibition [18]: 11% | inhibition [19]: -9% | Activity [20]: -1% | inhibition [21]: 14% | Stability (Cytochrome P450 2D6): > 99% | Retention_time [2]: 4.72 min | inhibition [22]: 12%
SMILES: COc1ccccc1Oc1c(NS(=O)(=O)c2ccc(C(O)(C(F)(F)F)C(F)(F)F)cc2)nc(-c2ncccn2)nc1OCCO
IC50 at 24 h [14]: > 200 µM

Drug metabolism [23]: Metabolite_Detected | Drug metabolism (Cytochrome P450 3A4 [24]): Metabolite_Detected | Retention_time [2]: 4.73 min
SMILES: CC(C)(C)c1ccc(S(=O)(=O)Nc2nc(-c3ncccn3)nc(OCCO)c2Oc2ccccc2O)cc1

Drug metabolism [23]: Metabolite_Detected | Drug metabolism (Cytochrome P450 3A4 [24]): Metabolite_Detected | Retention_time [2]: 4.16 min
SMILES: CC(C)(CO)c1ccc(S(=O)(=O)Nc2nc(-c3ncccn3)nc(OCCO)c2Oc2ccccc2O)cc1

— ChEMBL document CHEMBL3861962 (Eur J Med Chem, 2016)
